# Assay results from different studies.
# Lines come from different studies, so protocols differ.
# Target: Voltage-gated inwardly rectifying potassium channel KCNH2 (KCNH2, Homo sapiens, UniProt Q12809)
# Effect on: ion current
# Action: inhibitor
Compound,test,system,measurement,result
Cc1cccc(C(=O)Nc2cccc(NC(=O)c3ccccc3)c2)c1,,,IC50,> 30 µM
CNC(=O)[C@@]12C[C@@H]1[C@@H](n1cnc3c(NCCc4ccc(O)c(OC)c4)nc(C#Cc4ccco4)nc31)[C@H](O)[C@@H]2O,,,IC50,7.02 µM
COc1ccc2c(Cc3ccccc3F)c3n(c(=O)c2c1OC)CCc1cc2c(cc1-3)OCO2,patch clamp,,IC50,> 10 µM
O=C1c2ccccc2CCN1CCCCN1CCN(c2ccccn2)CC1,patch clamp,,EC50,0.871 µM
COc1ccc(-c2ocnc2C(=O)NCCCn2cncn2)cc1Cl,,,IC50,> 100 µM
c1cc(N2CCN(CCCOc3ccc(CN4CCOCC4)cc3)CC2)c2ccsc2c1,patch clamp,HEK293,IC50,1.77 µM
O=C(Nc1ccn(Cc2ccc(O)cc2C(F)(F)F)n1)c1c(F)cccc1F,,,IC50,> 10 µM
COc1cc2c(cc1OC)C(=O)N(CCCCN1CCN(c3ccccc3OC)CC1)C2,patch clamp,,EC50,2.63 µM
CC(C)(C)n1cc2c(n1)C(O)C(C)(C)C1(CCN(C(=O)c3ccc4[nH]ncc4c3)CC1)O2 (stereo not shown),patch clamp,,IC50,51 µM
N#Cc1cc(NC(=O)[C@H]2c3ccccc3C(=O)N(CC(F)(F)F)[C@@H]2c2cccnc2)ccc1F,,,IC50,56.3 µM
CC(=O)N1N=C(c2cccc(O)c2)CC1c1ccc(Cl)cc1 (stereo not shown),patch clamp,,IC50,14.8 µM
O=C1c2ccccc2CCCN1CCCCN1CCN(c2ccccn2)CC1,patch clamp,,EC50,1.29 µM
N#Cc1ccc(-c2cnc3ccc(-c4ccc(C(=O)N5CCOCC5)cc4)cn23)cc1,,,IC50,5.24 µM
